Source: PubChem BioAssay (several laboratories)
pCIP destab = p/CIP protein destabilization; F442A p/CIP-EGFP cells, EGFP fluorescence, 16 h; decrease of EGFP signal, % at 10 µM; 290,000 tested, 0.01% active; AID 1984;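 active = EGFP signal decrease of at least 30% at 10 µM or well 3 SD below plate mean, unless failing retest; inactive = the rest, including hits failing retest or dose response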
Target sequence (Q05BA5 1-1403): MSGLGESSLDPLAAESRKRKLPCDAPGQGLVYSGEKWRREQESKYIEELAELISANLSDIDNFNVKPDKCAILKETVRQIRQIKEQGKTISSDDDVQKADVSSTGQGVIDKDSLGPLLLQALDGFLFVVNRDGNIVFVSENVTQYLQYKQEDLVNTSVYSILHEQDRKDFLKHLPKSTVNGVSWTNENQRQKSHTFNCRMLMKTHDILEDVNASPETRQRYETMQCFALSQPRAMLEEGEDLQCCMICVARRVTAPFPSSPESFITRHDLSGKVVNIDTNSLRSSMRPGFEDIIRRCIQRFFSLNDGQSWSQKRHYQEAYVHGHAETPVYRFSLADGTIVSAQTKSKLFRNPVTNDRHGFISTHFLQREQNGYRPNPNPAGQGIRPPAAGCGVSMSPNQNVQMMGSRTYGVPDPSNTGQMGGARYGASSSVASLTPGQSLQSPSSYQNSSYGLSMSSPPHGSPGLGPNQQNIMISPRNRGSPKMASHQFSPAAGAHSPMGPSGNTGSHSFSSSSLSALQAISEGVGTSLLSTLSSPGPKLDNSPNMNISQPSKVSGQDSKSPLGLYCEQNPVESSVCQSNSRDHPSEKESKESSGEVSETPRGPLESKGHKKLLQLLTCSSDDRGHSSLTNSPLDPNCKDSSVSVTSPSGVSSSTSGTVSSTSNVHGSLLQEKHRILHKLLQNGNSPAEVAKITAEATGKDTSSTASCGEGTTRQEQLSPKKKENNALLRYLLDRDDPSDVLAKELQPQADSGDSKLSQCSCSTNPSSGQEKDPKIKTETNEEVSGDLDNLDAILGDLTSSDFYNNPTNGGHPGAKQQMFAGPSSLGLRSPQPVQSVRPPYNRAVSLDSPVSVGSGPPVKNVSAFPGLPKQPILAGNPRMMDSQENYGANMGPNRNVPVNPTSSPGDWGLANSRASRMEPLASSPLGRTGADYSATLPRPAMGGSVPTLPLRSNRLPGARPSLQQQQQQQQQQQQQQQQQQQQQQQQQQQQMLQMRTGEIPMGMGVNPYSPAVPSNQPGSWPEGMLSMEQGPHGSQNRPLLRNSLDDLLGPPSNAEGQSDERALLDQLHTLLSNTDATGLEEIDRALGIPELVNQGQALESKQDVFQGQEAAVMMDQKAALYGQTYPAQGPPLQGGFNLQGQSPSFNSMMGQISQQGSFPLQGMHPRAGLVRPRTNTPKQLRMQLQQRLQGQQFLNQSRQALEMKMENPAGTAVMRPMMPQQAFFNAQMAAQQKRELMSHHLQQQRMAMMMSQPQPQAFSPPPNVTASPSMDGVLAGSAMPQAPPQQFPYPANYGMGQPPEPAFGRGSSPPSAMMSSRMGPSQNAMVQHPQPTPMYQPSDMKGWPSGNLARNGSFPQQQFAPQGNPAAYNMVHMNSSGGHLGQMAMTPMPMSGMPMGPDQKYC
Cl transport mod = modulators of human KCC2 chloride dependent transport | 190,000 tested, 2.2% active | Q9H2X9 | KCC2 cells, thallium flux FluoZin-2 fluorescence | B-score of Tl+ flux slope (higher = more flux/activation; lower = inhibition) at 10 µM;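 active = thallium flux slope and its plate-corrected score both differing from the plate sample mean at a set confidence after two filtering rounds, in either direction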;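 note: slope of fluorescence scaled to starting intensity during 10 to 20 s after thallium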
ABCB6 inh MLPCN = human ABCB6 transporter inhibition. Q9NP58. K562-ABCB6 porphyrin accumulation, flow cytometry, 1 h; active compounds read low. fluorescence ratio to DMSO, % at 10 µM. 360,000 tested, 0.19% active;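 active = fluorescence ratio to DMSO below 75%, the collection mean minus 3 SD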;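 note: signal is porphyrin accumulated inside mitochondria; 100% equals median channel fluorescence of DMSO control wells; lower ratio means ABCB6 inhibition with less porphyrin fluorescence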
V-ATPase pH = regulators of yeast V-ATPase proton transport; S. cerevisiae, pHLuorin cytosolic pH fluorescence; 350,000 tested, 0.37% active; response, % at 10 µM; in the data active = response mostly above about 7.3%, no sharp cut-off; inactive = mostly below about 5.4%; note: actives read high
Dynein cargo inh = blocks dynein driven cargo transport along microtubules; 3617.4 mouse cells, GR-EGFP nuclear translocation imaging; test concentration mostly 20 µM; stimulated with dexamethasone, 1 µM; active compounds read low; z-score, hits read low; 220,000 tested, 0.47% active;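 active = plate z-score of nuclear minus cytoplasmic receptor signal below a set negative limit, without overly bright fluorescence or cell loss, cut at about -3.5 in these data, passing the limit was not always enough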;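 note: z-score of nuclear minus cytoplasmic ring GR-EGFP intensity difference per well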
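Buffer or medium: Induction medium lacking tetracycline, stripped serum | Also added: Dexamethasone agonist, 1.0 µM final, for 30 min | Timing: 48 h induction, 1 h compound, 30 min dex at 37 °C | Detection: Formaldehyde fixation, Hoechst nuclear stain, 10x automated fluorescence imaging | Measure: Nuclear versus cytoplasmic GR-EGFP signal, averaged per well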
Numbers without * were called inactive; nt = not tested or not shown. The sample as a whole holds a higher share of hits than the screen did.

SMILES	pCIP destab	Cl transport mod	ABCB6 inh MLPCN	V-ATPase pH	Dynein cargo inh
Cc1ccc(/C=N\Nc2cn[nH]c(=O)c2Cl)cc1	11	nt	96	0	0.17
CC1Cc2ccccc2N1C(=S)NC(=O)C1(C)CC1(Cl)Cl (stereo not drawn)	-6	93*	98	-1	0.37
CN(C)CCn1c(=S)[nH]c2ncccc2c1=O	-1	2.1	102	0	1.2
Cc1ccc2oc(-c3cccc(NC(=S)NC(=O)/C=C/c4ccco4)c3)nc2c1	-18	-1.1	98	3	-0.96
CC(C)C[C@H](NC(=O)/C=C/[C@H]1O[C@@H](n2ccc(=O)[nH]c2=O)[C@H](O)[C@@H]1O)C(=O)O	nt	nt	99	nt	nt
Cc1nc(SCC(=O)NCC2CCCO2)c2c(C)c(C)sc2n1 (stereo not drawn)	nt	nt	98	13*	nt
C/C(=N\NC(=O)c1ccccc1O)c1ccc(Br)s1	-16	11*	96	3	0.31
O=C(CCC(=O)c1cccs1)Nc1ccccc1F	6	0.26	95	19*	-0.72
O=C(Nc1nnc(-c2ccc3c(c2)CCCC3)o1)c1ccccc1	-7	79*	96	-1	1.5
CCOC(=O)c1sc(=S)n(-c2ccc(Cl)cc2)c1C	-2	-0.69	98	0	0.12
CCC/C=C/c1ccc(CN2C(CC(C)C)C(=O)N(Cc3cn(CCC4OCCCO4)nn3)CCS2(=O)=O)cc1 (stereo not drawn)	nt	nt	95	0	nt
CCCOC(=O)COC(=O)c1ccccc1NC(=O)c1ccccc1	-22	-1.2	103	20*	0.23
S=C(N/N=C/c1ccc(Cl)cc1)N1CCOCC1	6	41*	98	-1	-0.17
CC(Oc1cc2oc(=O)c3c(c2cc1Cl)CCCC3)C(=O)NCc1cccnc1 (stereo not drawn)	-13	nt	97	1	nt
Cc1cc(C(=O)Nc2sc3c(c2C#N)CCCC3)no1	0	3.7*	96	2	-0.031
Cc1cccc(-n2c(SCC(=O)N3CCC(C(=O)O)CC3)nc3ccccc3c2=O)c1C	-2	nt	104	0	nt
COc1cc(C2Nc3cccc4cccc(c34)N2)cc(OC)c1O	10	nt	101	4	-3.7*
S=c1nc(-c2ccccc2)[nH]c2ccccc12	-15	40*	99	4	-0.28
CC(C)C12CN3CC(C(C)C)(CN(C1)C3c1ccc([N+](=O)[O-])o1)C2=O (stereo not drawn)	3	0.61	90	-2	-0.61
CCC(=O)Oc1ccc(NC(=O)c2ccco2)cc1	8	0.24	99	2	-0.45
C[C@@H]([C@@H](O)c1ccccc1)N(C)C(=O)C(N)Cc1ccccc1 (stereo partly drawn)	0	nt	102	26*	nt
O=C(/C=C\c1ccccc1)NCC(=O)N/N=C/c1ccc(O)cc1O	-12	nt	100	12*	nt
OCCCNc1nc(-c2ccccc2)nc2c1oc1ccccc12	3	-0.68	98	-2	-0.68
CC1=Nc2ccccc2/C1=C/c1sc(=S)n(-c2cccc(C(=O)O)c2)c1O	-104	-3.9*	93	-2	0.41
COc1ccccc1CNC(=O)COC(=O)CCN=C1NS(=O)(=O)c2ccccc21	nt	nt	97	-2	nt
SMILES	pCIP destab	Cl transport mod	ABCB6 inh MLPCN	V-ATPase pH	Dynein cargo inh
OCC1(Cc2ccc(F)cc2F)CCCN(CCCc2ccccc2)C1 (stereo not drawn)	-10	nt	108	0	nt
COc1ccccc1CNC(=O)Cc1c[nH]c2ccccc12	-17	nt	101	13*	nt
CCCCCOc1ccc(NC(=O)CSc2cccc3cccnc23)cc1	-2	5.4*	92	-1	0.2
Cc1cccc(CSc2cccc3cccnc23)c1	-16	19*	94	-4	-0.83
O=C(Cn1nnc2ccccc21)OCC(=O)c1ccccc1	7	3.2*	nt	0	0.66
O=C(NN=c1c(=O)c2ccccc2c1=O)c1ccccc1	2	8.6*	99	4	-0.28
c1ccc(Cc2nnc(-c3ccccc3)o2)cc1	2	14*	107	-2	-1.6
CCCOC(=O)c1c(NC(=O)C2C3C=CC(C3)C2C(=O)O)sc2c1CCC(C)C2 (stereo not drawn)	-3	-3.1*	94	2	-0.27
CCSc1nnc(NC(=O)c2cccs2)s1	-2	0.14	103	16*	-0.42
Cc1ccc(S(=O)(=O)N/N=C\c2cn(CC(N)=O)c3ccccc23)cc1C	0	nt	99	-2	nt
CCN(c1ccccc1)S(=O)(=O)c1cccc(C(=O)NCc2ccccn2)c1	nt	nt	102	4	nt
CCN(C(=O)CSc1nc2ccccc2o1)c1c(N)n(Cc2ccccc2)c(=O)[nH]c1=O	nt	nt	99	1	nt
COc1ccc(C)cc1S(=O)(=O)N1CCC(C(=O)NC2CCCC2)CC1	-12	nt	97	3	nt
CC(C)c1csc(CN2CCCC(CNC(=O)c3cccc4ccccc34)C2)n1 (stereo not drawn)	40	nt	98	-3	nt
CCC1=NN(C(=O)c2ccc(Cl)cc2)C(O)(c2ccc(C)cc2)C1 (stereo not drawn)	4	nt	95	-2	nt
COc1ccc(O)c(/C=N/c2nc3ccccc3n2C)c1	-1	nt	105	12*	nt
CCOc1cc(/C=C(\C#N)C(=O)Nc2ccccc2[N+](=O)[O-])ccc1OCc1cccc2ccccc12	30*	0.22	nt	nt	-0.29
O=C(NNc1ncc(C(F)(F)F)cc1Cl)c1c(Cl)cccc1Cl	-1	3.8*	99	-2	3.5
O=C(/C=C/c1ccccc1)C1C(=O)c2ccccc2C1=O	10	36*	98	2	-0.69
C=CCn1c(C)cc(C(=O)CSc2nnc(NC(C)C)s2)c1C	9	-0.14	95	3	0.014
CCOc1cc(C2NN=C(c3ccc(C)cc3)S2)ccc1O (stereo not drawn)	-10	41*	96	-3	-0.27
Cc1ccc(/C=N/NC(=S)N2CCOCC2)cc1	4	32*	103	0	0.48
Cc1nc(SCC(=O)NCC(F)(F)F)c2c(-c3cccs3)csc2n1	-17	1.1	89	0	-0.47
Cc1ccccc1C(=O)NC(=S)N(C)C1CCCCC1	-35	nt	97	3	nt
Cc1cc(/C=N/Nc2ccc([N+](=O)[O-])cn2)c(C)n1-c1ccccc1	-6	1.2	105	2	1.2
CCOC(=O)C1=NN(C(=O)c2ccc(C)cc2)C(O)(c2ccc(Cl)cc2)C1 (stereo not drawn)	1	121*	98	5	1.3
O=C(CNC(=O)c1ccc(Br)o1)NNC(=O)COc1ccccc1Cl	nt	nt	91	2	nt
Cc1cccc(OCC(=O)NC(=S)N2CCCc3ccccc32)c1	-18	23*	102	-2	1.1
O=C(Nc1nnc(-c2cccs2)o1)c1cccc(F)c1	nt	26*	98	6	0.33
COc1ccc(-c2n[nH]c(=S)n2-c2ccccc2C)cc1	-12	nt	100	2	nt
